Test results as given in article PMC4570879 (Journal of biomolecular screening, 2014).

How the values were obtained:
[1] = molecular target: T1, Human recombinant catalytic domain of PERK (Homo sapiens, UniProt Q9NZJ5); experiment: Radiometric PERK kinase assay; assay type: biochemical; conditions: method of replots
T1 sequence (Q9NZJ5 536-1116): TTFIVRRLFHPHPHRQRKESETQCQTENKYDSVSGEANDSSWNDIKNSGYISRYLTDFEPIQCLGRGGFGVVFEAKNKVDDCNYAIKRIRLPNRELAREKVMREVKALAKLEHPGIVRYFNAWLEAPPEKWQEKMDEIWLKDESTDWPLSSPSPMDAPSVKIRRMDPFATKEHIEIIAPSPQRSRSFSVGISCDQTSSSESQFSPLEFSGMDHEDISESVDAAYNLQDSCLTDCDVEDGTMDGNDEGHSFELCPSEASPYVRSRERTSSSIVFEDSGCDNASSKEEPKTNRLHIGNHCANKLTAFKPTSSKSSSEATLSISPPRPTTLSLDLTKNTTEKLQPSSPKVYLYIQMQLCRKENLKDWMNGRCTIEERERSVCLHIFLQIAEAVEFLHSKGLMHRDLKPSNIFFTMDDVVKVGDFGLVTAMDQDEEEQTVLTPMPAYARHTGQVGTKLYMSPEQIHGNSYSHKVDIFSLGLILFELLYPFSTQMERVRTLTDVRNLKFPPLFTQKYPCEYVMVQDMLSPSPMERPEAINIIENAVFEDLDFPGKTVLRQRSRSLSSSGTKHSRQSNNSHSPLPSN
How it was run: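 Radiometric filter assay using GST-tagged human PERK catalytic domain (aa 536–1116) at 8 nM and full-length Flag-tagged eIF2α. Buffer was 20 mM HEPES pH 7.2, 10 mM MgCl₂, 150 mM NaCl, 0.01% Tween 20, with [γ-³³P]ATP, at room temperature. Initial velocity versus ATP was measured at fixed 10 µM eIF2α across several test compound concentrations. Reactions were stopped with 75 mM phosphoric acid, filter-captured, washed and scintillation-counted; no-PERK background; analysed by replots.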

PERK = experiment: Thapsigargin-induced eIF2α phosphorylation in MEFs; assay type: cell-based, mouse; conditions: wild-type MEFs, pretreated at 50 µM for 1 or 24 h, then thapsigargin 500 nM 1 h
How it was run: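 Wild-type mouse embryonic fibroblasts were grown in high-glucose DMEM with 4 mM L-glutamine, 10% FBS, penicillin/streptomycin and β-mercaptoethanol. Cells were pretreated with test compound at 50 µM for 1 or 24 h, then with 500 nM thapsigargin for 1 h; PERK⁻/⁻ MEFs served as control.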

[2] = molecular target: T1, Human recombinant catalytic domain of PERK; conditions: published PERK inhibitor; cited from earlier work

With `O=c1ccc2nccc3c4ccccc4n1c23` [LDN-0022506, canthin-6-one] the “mechanism of inhibition with respect to ATP” value ([1]; ATP variable, fixed eIF2α) was “noncompetitive”, the “mechanism of inhibition with respect to eIF2α” value ([1]; eIF2α variable, fixed ATP) was “noncom-petitive” and the “stress-dependent eIF2α phosphorylation” value (PERK) was “inhibited”.

For `Cn1cc(-c2ccc3c(c2)CCN3C(=O)Cc2cccc(C(F)(F)F)c2)c2c(N)ncnc21` [GSK2606414, 7-Methyl-5-(1-{[3-(trifluoromethyl)phenyl]acetyl}-2,3-di-hydro-1H–indol-5-yl)-7H–p yrrolo[2,3-d]pyrimidin-4-amine], the “mechanism of action on PERK” value [2] is listed as “ATP competitive”.
